Experimental data reported in ChEMBL document CHEMBL4428026, “Discovery of New Monocarbonyl Ligustrazine-Curcumin Hybrids for Intervention of Drug-Sensitive and Drug-Resistant Lung Cancer” (J Med Chem, 2016).
Active and inactive are the calls of the source. The calls are words filed in the database; no cut-off is given here.

Key:
A549 [1] = assay: Inhibition of NFkappaB phosphorylation in human A549 cells at 2.1 to 4.2 uM after 24 hrs by Western blot method; type: cell-based
In short: (§1)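 Cells were plated at 1 × 10^6/well overnight, then treated 24 h with vehicle DMSO (0.1%, v/v) or compound (A549, 2.1 or 4.2 µM; A549/DDP, 0.6 or 1.2 µM). Lysis was at 4 °C. Lysates were run on SDS-PAGE (7.5% gel, 20 µg/lane) and immunoblotted with ECL detection; phospho-Akt Ser473 and phospho-ERK Thr202/Tyr204 were probed. Bands were normalized to GAPDH (TrxR, Trx) or β-actin. Three independent experiments were run.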

[2] = molecular target: T1, ATP-dependent translocase ABCB1 (Homo sapiens, UniProt P08183); assay: Inhibition of P-gp ATPase activity in human A549/CDDP cells at 40 uM by luminescence assay (reference value: 706683 +/- 23554 RLU); type: cell-based
[3] = molecular target: RAC-alpha serine/threonine-protein kinase (Homo sapiens) (UniProt P31749); assay: Inhibition of Akt phosphorylation in human A549/CDDP cells at 0.6 to 1.2 uM after 24 hrs by Western blot method; type: cell-based; in short: as §1
Thioredoxin reductase [4] = molecular target: T2, Thioredoxin reductase (Homo sapiens, UniProt Q16881+Q9NNW7+Q86VQ6); assay: Inhibition of thioredoxin reductase in human A549 cells by DTNB dye based microplate spectrophotometry; type: cell-based
In short: (§2)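 A549 or A549/DDP cells were treated with varying compound concentrations for 24 h, then harvested, homogenized and centrifuged. Protein (50 µg) was reacted in triplicate with NADPH and DTNB in TE buffer at 37 °C for 1 h, and TNB was read at 412 nm. Activity was taken from a purified-TrxR standard curve, and IC50 was derived.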

[5] = Toxicity in BALB/c nude mouse xenografted with human A549/CDDP cells assessed as body weight at 20 mg/kg, ip administered daily for 15 consecutive days measured on day 15 (reference value: 21 +/- 1.28 g); type: organism-based; details: in vivo
A549 [6] = assay: Induction of apoptosis in human A549 cells assessed as increase in cleaved PARP level at 2.1 to 4.2 uM after 24 hrs by Western blot method; type: functional, cell-based; in short: as §1
A549 [7] = assay: Induction of apoptosis in human A549 cells assessed as increase in Bax to Bcl2 ratio at 2.1 to 4.2 uM after 24 hrs by Western blot method; type: functional, cell-based; in short: as §1
[8] = Antiproliferative activity against human LTEP-G2 cells after 72 hrs by MTT assay; type: functional, cell-based
In short: (§3)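 Cells (A549, A549/DDP, SPC-A-1, LTEP-G-2, non-tumor bronchial epithelial HBE) were exposed in triplicate to vehicle or compound for 72 h. MTT (5 mg/mL in PBS) was then added for 4 h, formazan was dissolved in DMSO, and absorbance was read at 570 nm. IC50 values were derived from viability.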

[9] = Cytotoxicity against NHBE cells after 72 hrs by MTT assay; type: cell-based; details: Homo sapiens; in short: as §3
A549 [10] = assay: Induction of apoptosis in human A549 cells assessed as increase in cleaved caspase 3 level at 2.1 to 4.2 uM after 24 hrs by Western blot method; type: functional, cell-based; in short: as §1
[11] = Antiproliferative activity against human SPC-A1 cells after 72 hrs by MTT assay; type: functional, cell-based; details: SPCA1, 72 h; in short: as §3
A549/CDDP [12] = assay: Induction of ROS generation in human A549/CDDP cells 2.1 to 4.2 uM after 60 mins by DHE staining-based fluorescence assay; type: functional, cell-based
In short: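 A549 or A549/DDP cells were treated in triplicate for 60 min with vehicle DMSO (0.1%, v/v) or a range of compound concentrations. Cells were stained with dihydroethidium, and intracellular ROS fluorescence was read on a microplate reader at 300 and 610 nm. Three independent experiments were run.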

A549/CDDP [13] = assay: Effect on NFkappaB expression in human A549/CDDP cells at 0.6 to 1.2 uM after 24 hrs by Western blot method; type: functional, cell-based; in short: as §1
[14] = Toxicity in BALB/c nude mouse xenografted with human A549/CDDP cells assessed as body weight at 40 mg/kg, ip administered daily for 15 consecutive days measured on day 15 (reference value: 21 +/- 1.28 g); type: organism-based; details: in vivo
In short: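 Athymic BALB/c nude mice of both sexes, 4-5 weeks, inoculated subcutaneously with A549/DDP cells (1 × 10^7/mouse). Once tumors reached 180-200 mm3, mice were randomized and given ip dosing daily for 15 consecutive days. Vehicle was PBS/DMSO/cremophor-EL (8:1:1), given at the same volume to controls. Body weight was recorded on day 1 and day 15. Reported as mean ± SD, n = 8.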

[15] = Acute toxicity in ICR mouse assessed as mortality at 200 to 400 mg/kg, ip measured at 4 hr post treatment; type: organism-based; details: in vivo
In short: (§4)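 Male and female ICR mice (7 weeks), randomized, 10 per group, given one intraperitoneal dose at 200, 250, 300, 350, 400 or 450 mg/kg. Animals were watched for abnormal behaviour and deaths up to two weeks. Deaths were tallied at 1 h, 4 h, day 3 and days 4-14, with survival on day 14. LD50 was calculated with 95% confidence limits.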

A549/CDDP [16] = assay: Inhibition of NFkappaB phosphorylation in human A549/CDDP cells at 0.6 to 1.2 uM after 24 hrs by Western blot method; type: cell-based; in short: as §1
[17] = Acute toxicity in ip dosed ICR mouse assessed as mortality measured up to 2 weeks; type: organism-based; details: in vivo; in short: as §4
[18] = molecular target: RAC-alpha serine/threonine-protein kinase (Homo sapiens) (UniProt P31749); assay: Inhibition of Akt phosphorylation in human A549 cells at 2.1 to 4.2 uM after 24 hrs by Western blot method; type: cell-based; in short: as §1
[19] = Toxicity in BALB/c nude mouse xenografted with human A549/CDDP cells assessed as body weight at 20 mg/kg, ip administered daily for 15 consecutive days measured on day 1 (reference value: 19.3 +/- 1.55 g); type: organism-based; details: in vivo
A549 [20] = assay: Effect on NFkappaB expression in human A549 cells at 2.1 to 4.2 uM after 24 hrs by Western blot method; type: functional, cell-based; in short: as §1
Thioredoxin reductase [21] = molecular target: T2, Thioredoxin reductase; assay: Inhibition of thioredoxin reductase in human A549/CDDP cells by DTNB dye based microplate spectrophotometry; type: cell-based; in short: as §2
A549 [22] = assay: Induction of apoptosis in human A549 cells assessed as increase in Bax expression at 2.1 to 4.2 uM after 24 hrs by Western blot method; type: functional, cell-based; in short: as §1
[23] = Acute toxicity in ICR mouse assessed as survival at 200 mg/kg, ip measured on day 14; type: organism-based; details: in vivo; in short: as §4
[24] = molecular target: T1, ATP-dependent translocase ABCB1; assay: Inhibition of P-gp in human A549/CDDP cells assessed as accumulation of rhodamine 123 at 0.03 to 1.2 uM by flow cytometry; type: cell-based
In short: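 A549/DDP cells were treated with compound (0.03-1.2 µM), with verapamil as the reference P-gp inhibitor. Intracellular rhodamine 123 accumulation was measured by flow cytometry.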

[25] = Acute toxicity in ICR mouse assessed as survival at 400 mg/kg, ip measured on day 14; type: organism-based; details: in vivo; in short: as §4

Chain of RAC-alpha serine/threonine-protein kinase (Homo sapiens) (P31749 whole entry): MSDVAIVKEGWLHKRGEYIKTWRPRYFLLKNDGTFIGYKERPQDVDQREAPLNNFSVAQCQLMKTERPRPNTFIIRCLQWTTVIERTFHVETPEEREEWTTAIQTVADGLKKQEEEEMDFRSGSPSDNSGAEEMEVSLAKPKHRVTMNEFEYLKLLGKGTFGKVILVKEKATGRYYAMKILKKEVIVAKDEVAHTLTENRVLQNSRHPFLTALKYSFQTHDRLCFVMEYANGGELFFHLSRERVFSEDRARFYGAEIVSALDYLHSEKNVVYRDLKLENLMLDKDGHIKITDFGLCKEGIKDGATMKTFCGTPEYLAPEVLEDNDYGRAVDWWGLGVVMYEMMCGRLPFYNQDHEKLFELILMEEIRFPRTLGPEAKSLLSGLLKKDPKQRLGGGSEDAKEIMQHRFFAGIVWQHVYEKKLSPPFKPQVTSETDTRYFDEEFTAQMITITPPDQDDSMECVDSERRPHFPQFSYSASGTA
T1 sequence (P08183 whole entry): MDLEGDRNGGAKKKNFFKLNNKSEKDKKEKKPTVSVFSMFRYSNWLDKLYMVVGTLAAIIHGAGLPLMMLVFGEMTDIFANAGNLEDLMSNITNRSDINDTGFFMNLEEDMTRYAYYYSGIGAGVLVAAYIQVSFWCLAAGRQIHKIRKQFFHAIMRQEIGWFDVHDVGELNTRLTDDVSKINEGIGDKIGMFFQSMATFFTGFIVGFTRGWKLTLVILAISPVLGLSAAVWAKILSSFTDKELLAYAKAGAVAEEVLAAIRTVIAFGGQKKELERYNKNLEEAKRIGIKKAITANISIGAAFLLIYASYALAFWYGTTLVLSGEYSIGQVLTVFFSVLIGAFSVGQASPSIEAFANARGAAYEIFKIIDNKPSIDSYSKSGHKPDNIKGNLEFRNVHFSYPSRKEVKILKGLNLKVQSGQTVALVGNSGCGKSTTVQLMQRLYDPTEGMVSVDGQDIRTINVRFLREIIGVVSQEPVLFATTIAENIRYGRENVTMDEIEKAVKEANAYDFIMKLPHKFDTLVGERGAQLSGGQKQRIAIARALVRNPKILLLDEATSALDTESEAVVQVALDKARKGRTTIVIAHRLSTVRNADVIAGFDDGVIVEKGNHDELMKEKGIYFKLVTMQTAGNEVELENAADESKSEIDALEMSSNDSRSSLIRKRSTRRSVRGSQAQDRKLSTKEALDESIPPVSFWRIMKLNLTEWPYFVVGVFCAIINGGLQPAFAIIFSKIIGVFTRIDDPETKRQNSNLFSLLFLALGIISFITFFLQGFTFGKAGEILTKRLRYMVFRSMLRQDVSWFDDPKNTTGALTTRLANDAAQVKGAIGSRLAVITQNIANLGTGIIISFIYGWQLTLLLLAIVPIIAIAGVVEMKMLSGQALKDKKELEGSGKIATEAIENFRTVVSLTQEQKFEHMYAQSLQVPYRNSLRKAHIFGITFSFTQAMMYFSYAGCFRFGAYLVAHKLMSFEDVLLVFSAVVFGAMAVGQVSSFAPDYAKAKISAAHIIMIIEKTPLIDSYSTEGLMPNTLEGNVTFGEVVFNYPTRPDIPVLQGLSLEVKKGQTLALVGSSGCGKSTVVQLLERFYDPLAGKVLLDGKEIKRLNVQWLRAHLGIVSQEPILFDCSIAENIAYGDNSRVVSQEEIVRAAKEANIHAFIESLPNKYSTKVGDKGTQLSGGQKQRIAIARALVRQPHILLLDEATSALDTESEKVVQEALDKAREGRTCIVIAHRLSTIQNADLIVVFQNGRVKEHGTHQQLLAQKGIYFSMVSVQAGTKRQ

## COc1cc(/C=C/C(=O)/C=C/c2nc(C)c(C)nc2C)ccc1O
A549 [1]
  inhibition: Active
[2]
  Activity: 761592 RLU
[3]
  inhibition: Active
Thioredoxin reductase [4]
  IC50: 1490 nM
[5]
  Activity: 18.6 g
A549 [6]
  Activity: Active
A549 [7]
  Activity: Active
[8]
  IC50: 2880 nM
[9]
  IC50: 21300 nM
A549 [10]
  Activity: Active
[11]
  IC50: 3120 nM
A549/CDDP [12]
  Activity: Active
A549/CDDP [13]
  Activity: inactive
[14]
  Activity: 19.6 g
[15]
  Activity: Non-Toxic
A549/CDDP [16]
  inhibition: Active
[17]
  LD50 at 336 h: 285 mg/kg
[18]
  inhibition: Active
[19]
  Activity: 18.3 g
A549 [20]
  Activity: inactive
Thioredoxin reductase [21]
  IC50: 1220 nM
A549 [22]
  Activity: Active
[23]
  survival at 14 day: 90%
[24]
  inhibition (INH): Active
[25]
  survival at 14 day: 10%
